Experimental findings from ChEMBL document CHEMBL1140087, “Synthesis and structure-activity relationship studies of cytotoxic ester and ether anhydrovinblastine derivatives” (J Nat Prod, 2008) are described below.

One assay has as its system HeLa. The experiment in a line: Cytotoxicity against human HeLa cells after 72 hrs by SRB assay. The format is functional, cell-based. Put shortly:
(§1)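 Ditartrate salts tested. ATCC cells seeded at 6000/well, attached overnight, then exposed in triplicate to graded concentrations at 37 °C for 72 h. Fixed with 10% trichloroacetic acid for 60 min at 4 °C, stained with 0.4% w/v SRB in 1% acetic acid for 15 min, dye solubilised in Tris buffer, A515 read. IC50 for 50% growth inhibition by Logit method. Anhydrovinblastine as positive control.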
(In general: The SRB assay estimates cell density from bound dye.)

The next assay has as its system A549. The experiment in a line: Cytotoxicity against human A549 cells after 72 hrs by SRB assay. In kind it is functional, cell-based. Conditions: A549, 72 h. Put shortly:
as §1

Consider `CCC1=C[C@@H]2CN(CCc3c([nH]c4ccccc34)[C@@](C(=O)OC)(c3cc4c(cc3OC)N(C)[C@H]3[C@@](O)(COC(=O)C(C)C)[C@H](OC(C)=O)[C@]5(CC)C=CCN6CC[C@]43[C@@H]65)C2)C1`, for which the results for the IC50 in the assay on HeLa and in the assay on A549 were 0.0875 µM and 0.0599 µM, respectively.
Consider `CCC1=C[C@@H]2CN(CCc3c([nH]c4ccccc34)[C@@](C(=O)OC)(c3cc4c(cc3OC)N(C)[C@H]3[C@@](O)(COC(=O)c5ccc(Cl)cc5)[C@H](OC(C)=O)[C@]5(CC)C=CCN6CC[C@]43[C@@H]65)C2)C1`, for which the IC50 (as a rule, the concentration needed to halve the response being measured) worked out at 0.102 µM in the assay with HeLa and 0.0567 µM with A549.
Take `CCC(=O)OC[C@@]1(O)[C@H](OC(C)=O)[C@]2(CC)C=CCN3CC[C@@]4(c5cc([C@@]6(C(=O)OC)C[C@@H]7C=C(CC)CN(CCc8c6[nH]c6ccccc86)C7)c(OC)cc5N(C)[C@@H]14)[C@@H]32`: the IC50 with HeLa stood at 0.0621 µM; in the assay with A549, 0.0391 µM.
With `CCC1=C[C@@H]2CN(CCc3c([nH]c4ccccc34)[C@@](C(=O)OC)(c3cc4c(cc3OC)N(C)[C@H]3[C@@](O)(COC(=O)c5ccccc5)[C@H](OC(C)=O)[C@]5(CC)C=CCN6CC[C@]43[C@@H]65)C2)C1`, the values for the IC50 with HeLa and with A549 were 0.0356 µM and 0.0254 µM, respectively.
Turning to `CCC1=C[C@@H]2CN(CCc3c([nH]c4ccccc34)[C@@](C(=O)OC)(c3cc4c(cc3OC)N(C)[C@H]3[C@@](O)(COC(=O)C5CC5)[C@H](OC(C)=O)[C@]5(CC)C=CCN6CC[C@]43[C@@H]65)C2)C1`, the IC50 in the assay with HeLa came out at 0.0381 µM; in the assay on A549 it was 0.0479 µM.
Regarding `CCOC[C@@]1(O)[C@H](OC(C)=O)[C@]2(CC)C=CCN3CC[C@@]4(c5cc([C@@]6(C(=O)OC)C[C@@H]7C=C(CC)CN(CCc8c6[nH]c6ccccc86)C7)c(OC)cc5N(C)[C@@H]14)[C@@H]32`, the IC50 amounted to 0.22 µM with HeLa and 0.098 µM in the assay on A549.
With `CCCOC[C@@]1(O)[C@H](OC(C)=O)[C@]2(CC)C=CCN3CC[C@@]4(c5cc([C@@]6(C(=O)OC)C[C@@H]7C=C(CC)CN(CCc8c6[nH]c6ccccc86)C7)c(OC)cc5N(C)[C@@H]14)[C@@H]32`, the results for the IC50 with HeLa and with A549 were 0.398 µM and 0.401 µM, respectively.
Regarding `C=CCOC[C@@]1(O)[C@H](OC(C)=O)[C@]2(CC)C=CCN3CC[C@@]4(c5cc([C@@]6(C(=O)OC)C[C@@H]7C=C(CC)CN(CCc8c6[nH]c6ccccc86)C7)c(OC)cc5N(C)[C@@H]14)[C@@H]32`, the IC50 with HeLa amounted to 0.162 µM; with A549 it was 0.124 µM.
Consider `CCC1=C[C@@H]2CN(CCc3c([nH]c4ccccc34)[C@@](C(=O)OC)(c3cc4c(cc3OC)N(C)[C@H]3[C@@](O)(COCc5ccc(OC)cc5)[C@H](OC(C)=O)[C@]5(CC)C=CCN6CC[C@]43[C@@H]65)C2)C1`, for which the IC50 came out at 0.409 µM in the assay on HeLa and 0.702 µM with A549.
Take `CCCCOC[C@@]1(O)[C@H](OC(C)=O)[C@]2(CC)C=CCN3CC[C@@]4(c5cc([C@@]6(C(=O)OC)C[C@@H]7C=C(CC)CN(CCc8c6[nH]c6ccccc86)C7)c(OC)cc5N(C)[C@@H]14)[C@@H]32`: the half-inhibitory concentration (IC50) with HeLa and in the assay on A549 was 0.422 µM throughout.
On to `CCC1=C[C@@H]2CN(CCc3c([nH]c4ccccc34)[C@@](C(=O)OC)(c3cc4c(cc3OC)N(C)[C@H]3[C@@](O)(COC(=O)Cc5ccccc5)[C@H](OC(C)=O)[C@]5(CC)C=CCN6CC[C@]43[C@@H]65)C2)C1`, for which the IC50 with HeLa came to 0.272 µM; in the assay on A549, 0.0674 µM.
In the same order, the values of `CCC1=C[C@@H]2CN(CCc3c([nH]c4ccccc34)[C@@](C(=O)OC)(c3cc4c(cc3OC)N(C)[C@H]3[C@@](O)(COC(=O)CC(C)C)[C@H](OC(C)=O)[C@]5(CC)C=CCN6CC[C@]43[C@@H]65)C2)C1` are 0.175 µM and 0.0703 µM.
With `CCC1=C[C@@H]2CN(CCc3c([nH]c4ccccc34)[C@@](C(=O)OC)(c3cc4c(cc3OC)N(C)[C@H]3[C@@](O)(COC(=O)c5ccccc5Cl)[C@H](OC(C)=O)[C@]5(CC)C=CCN6CC[C@]43[C@@H]65)C2)C1`, the 50% inhibitory concentration (IC50) is 0.147 µM in the assay on HeLa and 0.0405 µM in the assay on A549.
In the same order, the values of `CCC1=C[C@@H]2CN(CCc3c([nH]c4ccccc34)[C@@](C(=O)OC)(c3cc4c(cc3OC)N(C)[C@H]3[C@@](O)(COC(=O)c5ccc(OC)cc5)[C@H](OC(C)=O)[C@]5(CC)C=CCN6CC[C@]43[C@@H]65)C2)C1` are 0.151 µM and 0.0297 µM.
In the case of `CCC1=C[C@@H]2CN(CCc3c([nH]c4ccccc34)[C@@](C(=O)OC)(c3cc4c(cc3OC)N(C)[C@H]3[C@@](O)(COC(=O)c5ccccc5OC)[C@H](OC(C)=O)[C@]5(CC)C=CCN6CC[C@]43[C@@H]65)C2)C1`, the figures for the IC50 with HeLa and in the assay with A549 were 0.154 µM and 0.0142 µM, respectively.
Consider `CCC1=C[C@@H]2CN(CCc3c([nH]c4ccccc34)[C@@](C(=O)OC)(c3cc4c(cc3OC)N(C)[C@H]3[C@@](O)(COC(=O)c5ccc([N+](=O)[O-])cc5)[C@H](OC(C)=O)[C@]5(CC)C=CCN6CC[C@]43[C@@H]65)C2)C1`, for which the values for the IC50 in the assay with HeLa and with A549 were 0.169 µM and 0.0523 µM, respectively.
As for `CCC1=C[C@@H]2CN(CCc3c([nH]c4ccccc34)[C@@](C(=O)OC)(c3cc4c(cc3OC)N(C)[C@H]3[C@@](O)(COC(C)=O)[C@H](OC(C)=O)[C@]5(CC)C=CCN6CC[C@]43[C@@H]65)C2)C1`, the IC50 amounted to 0.0353 µM in the assay with HeLa and 0.0382 µM in the assay with A549.
Turning to `CCC1=C[C@@H]2CN(CCc3c([nH]c4ccccc34)[C@@](C(=O)OC)(c3cc4c(cc3OC)N(C)[C@H]3[C@@](O)(COC(=O)C(C)(C)C)[C@H](OC(C)=O)[C@]5(CC)C=CCN6CC[C@]43[C@@H]65)C2)C1`, the results for the IC50 in the assay on HeLa and in the assay with A549 were 0.096 µM and 0.181 µM, respectively.
